Measured values pooled from the literature.
Lines come from different studies, so protocols differ.
Effect on: cell growth or viability

CCCc1cc(=O)n2nc(NCc3c(F)cc(Cl)cc3F)c(C#N)c2[nH]1
IC50 (HCC33; ATP luminescence; 72 h): > 50 µM

CC[C@H](C)[C@H](N)C(=O)O[C@]1(CC)C(=O)OCc2c1cc1n(c2=O)Cc2cc3cc4c(cc3nc2-1)OCO4
IC50 (HepG2; MTT): 0.098 µM

CCOC(=O)C1=C(N)N(c2ccc(C(=O)OCC)cc2)C(O)=C(C#N)C12C(=O)Nc1ccccc12 (stereo not shown)
viability (HepG2; MTT; 25 µM, 24 h): 26.3%

N.N.[Cl][Pt][Cl]
inhibition (Huh-7; MTT; 20 µM): 76.4%

CC[C@@]1(OC(=O)[C@@H](N)CCSC)C(=O)OCc2c1cc1n(c2=O)Cc2cc3cc4c(cc3nc2-1)OCO4
IC50 (HepG2; MTT): 0.113 µM

[N-]=[N+]=[N-]
IC50 (A-431; MTT; 3 h): > 100 µM

O=C1[O][Pt]2([NH][C@@H]3CCCC[C@H]3[NH]2)[O]C1=O
IC50 (PNT2; MTT; 96 h): 1.3 µM

C=CC(=O)Nc1cc(Nc2nccc(-c3cn(C)c4ccccc34)n2)c(OC)cc1N(C)CCN(C)C
GI50 (NCI-H292; ATP luminescence; 72 h): 3.75 µM

COc1cc(OC)c(/C=C/S(=O)(=O)Nc2ccc(OC)c(N)c2)c(OC)c1
IC50 (RF1; trypan blue; 96 h): 0.004 µM

CC[C@@]1(OC(=O)CN)C(=O)OCc2c1cc1n(c2=O)Cc2cc3cc4c(cc3nc2-1)OCO4
IC50 (HepG2; MTT): 0.025 µM

N.N.[Cl][Pt][Cl]
EC50 (A-431; SRB): 1.8 µM

CC[C@@]1(OC(=O)[C@@H](N)C(C)C)C(=O)OCc2c1cc1n(c2=O)Cc2cc3cc4c(cc3nc2-1)OCO4
IC50 (HepG2; MTT): 0.087 µM

CC1=C(O)C(=O)C=C2C1=CC=C1[C@@]2(C)CC[C@@]2(C)[C@@H]3C[C@](C)(C(=O)O)CC[C@]3(C)CC[C@]12C
inhibition (HepG2; MTT; 20 µM): 92%
